Measured values reported in ChEMBL document CHEMBL2010788, “Consequences of linker length alteration of the α7 nicotinic acetylcholine receptor (nAChR) agonist, SEN12333” (Bioorg Med Chem Lett, 2012).
Calls of active or inactive are those of the source. The rule behind the calls is not given here.

What was measured:
[1] = biological target: T1, Neuronal acetylcholine receptor subunit alpha-7 (Rattus norvegicus, UniProt Q05941); assay: Displacement of [3H]epibatidine from rat alpha7 nAChR expressed in […] cells after 4 hrs by liquid scintillation counting; type: cell-based
How it was run: (§1)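 Competition binding against racemic [³H]epibatidine. Receptor source: membrane homogenates of HEK293 cells stably transfected with the rat nAChR subtype (α3β4, α4β2 or α7). Affinity reported as Ki.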

[2] = biological target: Neuronal acetylcholine receptor subunit alpha-7 (Rattus norvegicus) (UniProt Q05941); assay: Agonist activity at wild type rat recombinant alpha7 nAChR expressed in Xenopus oocyte at 100 uM by voltage clamp electrophysiology assay; type: functional
[3] = biological target: Neuronal acetylcholine receptor; alpha3/beta4 (Rattus norvegicus, UniProt P04757+P12392); assay: Displacement of [3H]epibatidine from rat alpha3beta4 nAChR expressed in […] cells after 4 hrs by liquid scintillation counting; type: cell-based; how it was run: as §1
[4] = biological target: Neuronal acetylcholine receptor subunit alpha-7 (Rattus norvegicus) (UniProt Q05941); assay: Antagonist activity at wild type rat recombinant alpha7 nAChR expressed in Xenopus oocyte assessed as inhibition of ACh-gated current at 100 uM by voltage clamp electrophysiology assay; type: functional
[5] = biological target: Neuronal acetylcholine receptor; alpha4/beta2 (Rattus norvegicus, UniProt P09483+P12390); assay: Displacement of [3H]epibatidine from rat alpha4beta2 nAChR expressed in […] cells after 4 hrs by liquid scintillation counting; type: cell-based; how it was run: as §1
[6] = biological target: Neuronal acetylcholine receptor subunit alpha-7 (Rattus norvegicus) (UniProt Q05941); assay: Partial agonist activity at wild type rat alpha7 nAChR expressed in Xenopus oocyte by voltage clamp electrophysiology assay relative to acetylcholine; type: functional
[7] = biological target: T1, Neuronal acetylcholine receptor subunit alpha-7; assay: Partial agonist activity at wild type rat recombinant alpha7 nAChR expressed in Xenopus oocyte by voltage clamp electrophysiology assay; type: functional

Chain of Neuronal acetylcholine receptor; alpha3/beta4 (P04757 whole entry): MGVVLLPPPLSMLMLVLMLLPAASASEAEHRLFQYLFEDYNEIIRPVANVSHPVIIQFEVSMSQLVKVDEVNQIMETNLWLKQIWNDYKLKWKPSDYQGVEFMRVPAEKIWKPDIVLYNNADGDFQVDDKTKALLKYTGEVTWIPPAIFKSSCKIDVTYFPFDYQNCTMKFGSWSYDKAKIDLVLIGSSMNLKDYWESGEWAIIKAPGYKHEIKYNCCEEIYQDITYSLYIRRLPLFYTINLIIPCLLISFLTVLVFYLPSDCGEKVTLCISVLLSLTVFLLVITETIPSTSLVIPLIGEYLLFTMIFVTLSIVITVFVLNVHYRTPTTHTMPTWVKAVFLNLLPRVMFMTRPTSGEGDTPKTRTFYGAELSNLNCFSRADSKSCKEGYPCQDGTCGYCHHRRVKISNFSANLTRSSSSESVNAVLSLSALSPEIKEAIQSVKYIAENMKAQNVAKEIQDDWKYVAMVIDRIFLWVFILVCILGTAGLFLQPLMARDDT
Chain of Neuronal acetylcholine receptor; alpha3/beta4 (P12392 whole entry): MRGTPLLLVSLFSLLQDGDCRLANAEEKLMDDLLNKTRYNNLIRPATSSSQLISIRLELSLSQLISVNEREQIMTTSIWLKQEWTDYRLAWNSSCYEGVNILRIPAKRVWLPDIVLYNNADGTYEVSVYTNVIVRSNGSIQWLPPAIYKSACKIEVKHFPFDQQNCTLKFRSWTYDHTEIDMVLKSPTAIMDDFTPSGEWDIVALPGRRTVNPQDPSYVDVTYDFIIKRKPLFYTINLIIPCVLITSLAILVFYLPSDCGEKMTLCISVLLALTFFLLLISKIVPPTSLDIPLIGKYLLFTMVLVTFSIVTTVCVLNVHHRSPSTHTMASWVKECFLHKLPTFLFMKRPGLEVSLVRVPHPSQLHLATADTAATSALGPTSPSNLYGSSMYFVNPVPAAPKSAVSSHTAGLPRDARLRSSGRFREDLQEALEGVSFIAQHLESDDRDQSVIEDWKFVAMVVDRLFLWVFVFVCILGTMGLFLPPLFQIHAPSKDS
Chain of Neuronal acetylcholine receptor subunit alpha-7 (Rattus norvegicus) (Q05941 whole entry): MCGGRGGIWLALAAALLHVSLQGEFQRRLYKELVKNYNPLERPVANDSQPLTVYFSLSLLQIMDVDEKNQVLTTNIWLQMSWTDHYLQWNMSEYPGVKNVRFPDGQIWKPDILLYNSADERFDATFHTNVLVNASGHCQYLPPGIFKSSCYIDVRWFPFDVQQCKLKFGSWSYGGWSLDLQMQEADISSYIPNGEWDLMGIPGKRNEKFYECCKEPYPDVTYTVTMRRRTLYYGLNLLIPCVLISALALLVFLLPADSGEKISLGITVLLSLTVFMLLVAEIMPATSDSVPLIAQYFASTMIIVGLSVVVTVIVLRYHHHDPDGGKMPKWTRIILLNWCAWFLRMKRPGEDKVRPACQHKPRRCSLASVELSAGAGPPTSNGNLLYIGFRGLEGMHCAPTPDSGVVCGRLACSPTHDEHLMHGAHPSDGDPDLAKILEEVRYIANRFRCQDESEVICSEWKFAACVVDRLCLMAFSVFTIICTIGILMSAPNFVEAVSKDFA
T1 sequence (Q05941 whole entry): as above
Chain of Neuronal acetylcholine receptor; alpha4/beta2 (P09483 whole entry): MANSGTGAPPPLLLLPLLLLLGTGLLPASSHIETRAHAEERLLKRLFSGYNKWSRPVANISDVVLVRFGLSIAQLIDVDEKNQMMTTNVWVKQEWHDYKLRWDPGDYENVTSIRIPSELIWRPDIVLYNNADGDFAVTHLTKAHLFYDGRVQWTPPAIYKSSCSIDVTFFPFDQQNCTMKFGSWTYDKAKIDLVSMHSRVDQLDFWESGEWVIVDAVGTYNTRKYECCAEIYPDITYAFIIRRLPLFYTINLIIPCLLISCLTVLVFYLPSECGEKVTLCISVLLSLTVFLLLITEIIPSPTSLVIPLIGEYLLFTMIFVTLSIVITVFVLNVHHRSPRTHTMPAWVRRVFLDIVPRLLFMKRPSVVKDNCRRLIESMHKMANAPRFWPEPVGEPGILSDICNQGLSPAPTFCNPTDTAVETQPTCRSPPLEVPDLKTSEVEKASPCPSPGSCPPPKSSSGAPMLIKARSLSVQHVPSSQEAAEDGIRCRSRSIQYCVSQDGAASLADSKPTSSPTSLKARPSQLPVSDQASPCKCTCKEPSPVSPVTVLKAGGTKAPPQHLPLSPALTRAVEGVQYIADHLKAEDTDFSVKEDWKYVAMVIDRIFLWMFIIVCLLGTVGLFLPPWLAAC
Chain of Neuronal acetylcholine receptor; alpha4/beta2 (P12390 whole entry): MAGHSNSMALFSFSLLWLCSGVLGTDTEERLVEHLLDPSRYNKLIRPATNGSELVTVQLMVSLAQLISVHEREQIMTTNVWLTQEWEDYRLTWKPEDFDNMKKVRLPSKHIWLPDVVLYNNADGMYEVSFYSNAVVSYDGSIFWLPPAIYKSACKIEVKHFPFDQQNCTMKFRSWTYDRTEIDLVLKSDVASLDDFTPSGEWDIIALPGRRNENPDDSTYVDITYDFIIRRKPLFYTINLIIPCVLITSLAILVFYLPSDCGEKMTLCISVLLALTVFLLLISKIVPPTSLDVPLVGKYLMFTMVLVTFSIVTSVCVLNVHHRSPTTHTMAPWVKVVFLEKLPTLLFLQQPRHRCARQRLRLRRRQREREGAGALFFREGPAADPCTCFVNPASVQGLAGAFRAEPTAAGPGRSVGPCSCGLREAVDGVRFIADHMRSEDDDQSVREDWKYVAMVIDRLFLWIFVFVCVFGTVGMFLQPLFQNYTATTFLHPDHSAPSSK

Row | Structure (SMILES) | Ki [1] | Ki [3] | Ki [5] | Activity [6] | EC50 [7] | Activity [2] | inhibition [4]
1 | O=C(CCCCCN1CCOCC1)Nc1ccc(-c2cccnc2)cc1 | > 10 µM | > 10 µM | > 10 µM | – | – | inactive | inactive
2 | O=C(CN1CCOCC1)Nc1ccc(-c2cccnc2)cc1 | 3.9 µM | > 10 µM | > 10 µM | – | – | inactive | inactive
3 | O=C(CCCN1CCOCC1)Nc1ccc(-c2cccnc2)cc1 | > 10 µM | > 10 µM | > 10 µM | – | – | inactive | inactive

Continued, in another order:

Row | Ki [1] | Ki [3] | Ki [5] | Activity [6] | EC50 [7] | Structure (SMILES) | Activity [2] | inhibition [4]
4 | > 10 µM | > 10 µM | > 10 µM | – | – | O=C(CCN1CCOCC1)Nc1ccc(-c2cccnc2)cc1 | inactive | inactive
5 | 0.5 µM | > 10 µM | > 10 µM | 11% | 9.5 µM | O=C(CCCCN1CCOCC1)Nc1ccc(-c2cccnc2)cc1 | – | –
